Activity calls are given as the source filed them. The calls are words filed in the database; no cut-off is given here.
Experiments:
A498 [1] = assay: Induction of apoptosis in human A498 cells assessed as increase in cytochrome C level at 0.5 uM after 6 to 48 hrs by Western blotting analysis; assay type: functional, cell-based
How it was run: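 A498 cells exposed for 6, 12, 24, 36 or 48 h, then washed in PBS and lysed. Lysates were held on ice for 30 min and spun at 12 000g for 20 min. Supernatant protein was measured by Bradford assay, run on 10% SDS-PAGE and transferred to nitrocellulose. Blots were probed for AIF, Endo G, Apaf-1, cytochrome c, caspase 9 and caspase 3, with β-actin as loading control; n = 3 independent experiments.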

NCI-H322M = assay: Cytotoxicity against human NCI-H322M cells after 48 hrs by sulforhodamine B assay; assay type: functional
COLO 205 = assay: Cytotoxicity against human COLO205 cells after 48 hrs by sulforhodamine B assay; assay type: functional; conditions: COLO 205, 48 h
A498 [2] = assay: Cytotoxicity against human A498 cells assessed as reduction in cell viability at 1 uM after 48 hrs by MTT assay relative to control; assay type: functional
HOP-62 = assay: Cytotoxicity against human HOP62 cells after 48 hrs by sulforhodamine B assay; assay type: functional; conditions: HOP-62, 48 h
A498 [3] = assay: Cytotoxicity against human A498 cells after 48 hrs by sulforhodamine B assay; assay type: functional; conditions: A498, 48 h
U-251 = assay: Cytotoxicity against human U251 cells after 48 hrs by sulforhodamine B assay; assay type: functional; conditions: U-251, 48 h
ACHN = assay: Cytotoxicity against human ACHN cells after 48 hrs by sulforhodamine B assay; assay type: functional
SK-OV-3 = assay: Cytotoxicity against human SKOV3 cells after 48 hrs by sulforhodamine B assay; assay type: functional; conditions: SK-OV-3, 48 h
[4] = Cytotoxicity against human EKVX cells after 48 hrs by sulforhodamine B assay; assay type: functional
HL-60 = assay: Cytotoxicity against human HL60 cells after 48 hrs by MTT assay; assay type: functional, cell-based; conditions: HL-60, 48 h
How it was run: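 Cells were treated with a range of concentrations for 48 h. Viability was read by MTT: formazan was dissolved in DMSO and absorbance read at 570 nm. Untreated or 0.1% DMSO cells served as control. Data are mean from three independent experiments. HL-60, H460 and COLO 205 were kept in RPMI-1640 with 10% FBS and penicillin/streptomycin.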

M14 = assay: Cytotoxicity against human M14 cells after 48 hrs by sulforhodamine B assay; assay type: functional; conditions: M14, 48 h
Detroit 551 = assay: Cytotoxicity against human Detroit 551 cells after 48 hrs by MTT assay; assay type: cell-based; conditions: Detroit 551, 48 h
SR = assay: Cytotoxicity against human SR cells after 48 hrs by sulforhodamine B assay; assay type: functional
MCF7 = assay: Cytotoxicity against human MCF7 cells after 48 hrs by sulforhodamine B assay; assay type: functional; conditions: MCF7, 48 h
SF-295 = assay: Cytotoxicity against human SF295 cells after 48 hrs by sulforhodamine B assay; assay type: functional; conditions: SF-295, 48 h
SF-539 = assay: Cytotoxicity against human SF539 cells after 48 hrs by sulforhodamine B assay; assay type: functional; conditions: SF-539, 48 h
Mus musculus = assay: Toxicity in BALB/cAnN.Cg-Foxn1nu/CrlNarl nude mouse assessed as change in body weight at 30 to 60 mg/kg/day, ip qd administered 5 times a week for 28 days measured every 7 days; assay type: organism-based; set-up: route intraperitoneal; conditions: in vivo
How it was run: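 Male nude mice, 18–20 g, 4–6 weeks old, carried subcutaneous A498 xenografts (2 × 10⁶ cells in 0.1 mL PBS). Once nodules reached 100 mm³, mice were randomized, eight per group. They received ip 30 or 60 mg/kg 5 times weekly for 4 weeks, with body weight and tumor size recorded every 7 days over 28 days.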

HCT-116 = assay: Cytotoxicity against human HCT116 cells after 48 hrs by sulforhodamine B assay; assay type: functional; conditions: HCT-116, 48 h
SN12C = assay: Cytotoxicity against human SN12C cells after 48 hrs by sulforhodamine B assay; assay type: functional
A498 [5] = assay: Cell cycle arrest in human A498 cells assessed as accumulation at G0/G1 phase at 0.5 uM after 24 hrs by propidium iodide staining-based flow cytometry (reference value: 78.70 +/- 0.02%); assay type: functional
CAKI-1 = assay: Cytotoxicity against human Caki1 cells after 48 hrs by sulforhodamine B assay; assay type: functional; conditions: CAKI-1, 48 h
UACC-257 = assay: Cytotoxicity against human UACC257 cells after 48 hrs by sulforhodamine B assay; assay type: functional; conditions: UACC-257, 48 h
A498 [6] = assay: Induction of apoptosis in human A498 cells assessed as early apoptotic cells at 0.5 uM after 36 hrs by AnnexinV/FITC-propidium iodide staining-based flow cytometry (reference value: 3.9%); assay type: functional
NCI/ADR-RES = assay: Cytotoxicity against human NCI/ADR-RES cells after 48 hrs by sulforhodamine B assay; assay type: functional
SNB-19 = assay: Cytotoxicity against human SNB19 cells after 48 hrs by sulforhodamine B assay; assay type: functional; conditions: SNB-19, 48 h
SW-620 = assay: Cytotoxicity against human SW620 cells after 48 hrs by sulforhodamine B assay; assay type: functional; conditions: SW-620, 48 h
NCI-H23 = assay: Cytotoxicity against human NCI-H23 cells after 48 hrs by sulforhodamine B assay; assay type: functional; conditions: NCI-H23, 48 h
MDA-MB-435 = assay: Cytotoxicity against human MDA-MB-435 cells after 48 hrs by sulforhodamine B assay; assay type: functional; conditions: MDA-MB-435, 48 h
[7] = read-out: pLC50 (the source's name) (converted)

SMILES: OCc1ccc(Cn2c3ccccc3c3oc(CO)cc32)o1
- Activity (A498 [1]): Active
- GI50 (NCI-H322M): > 100 µM
- CC50 (NCI-H322M; [7]): > 100 µM
- TGI (NCI-H322M; read-out: pTGI): > 100 µM
- GI50 (COLO 205): 61.7 µM
- CC50 (COLO 205; [7]): > 100 µM
- TGI (COLO 205; read-out: pTGI): > 100 µM
- Activity (A498 [2]): 19.4%
- GI50 (HOP-62): > 100 µM
- CC50 (HOP-62; [7]): > 100 µM
- TGI (HOP-62; read-out: pTGI): > 100 µM
- GI50 (A498 [3]): 0.141 µM
- CC50 (A498 [3]; read-out: pLC50 (converted)): 0.661 µM
- TGI (A498 [3]; read-out: pTGI (converted)): 0.302 µM
- GI50 (U-251): 30.9 µM
- CC50 (U-251; [7]): > 100 µM
- TGI (U-251; read-out: pTGI): > 100 µM
- GI50 (ACHN): 79.4 µM
- CC50 (ACHN; [7]): > 100 µM
- TGI (ACHN; read-out: pTGI): > 100 µM
- GI50 (SK-OV-3): > 100 µM
- CC50 (SK-OV-3; [7]): > 100 µM
- TGI (SK-OV-3; read-out: pTGI): > 100 µM
- GI50 [4]: 24 µM
- CC50 [4, 7]: > 100 µM
- TGI ([4]; read-out: pTGI): > 100 µM
- IC50 (HL-60): > 50 µM
- GI50 (M14): 13.2 µM
- CC50 (M14; [7]): > 100 µM
- TGI (M14; read-out: pTGI): > 100 µM
- IC50 (Detroit 551): > 50 µM
- GI50 (SR): 89.1 µM
- CC50 (SR; [7]): > 100 µM
- TGI (SR; read-out: pTGI): > 100 µM
- GI50 (MCF7): 9.33 µM
- CC50 (MCF7; [7]): > 100 µM
- TGI (MCF7; read-out: pTGI): > 100 µM
- GI50 (SF-295): 26.9 µM
- CC50 (SF-295; [7]): > 100 µM
- TGI (SF-295; read-out: pTGI): > 100 µM
- GI50 (SF-539): > 100 µM
- CC50 (SF-539; [7]): > 100 µM
- TGI (SF-539; read-out: pTGI): > 100 µM
- Activity (Mus musculus): Non-toxic
- GI50 (HCT-116): 0.912 µM
- CC50 (HCT-116; [7]): > 100 µM
- TGI (HCT-116; read-out: pTGI): > 100 µM
- GI50 (SN12C): > 100 µM
- CC50 (SN12C; [7]): > 100 µM
- TGI (SN12C; read-out: pTGI): > 100 µM
- Activity (A498 [5]): 72.65%
- GI50 (CAKI-1): 51.3 µM
- CC50 (CAKI-1; [7]): > 100 µM
- TGI (CAKI-1; read-out: pTGI): > 100 µM
- GI50 (UACC-257): 1.45 µM
- CC50 (UACC-257; [7]): > 100 µM
- TGI (UACC-257; read-out: pTGI (converted)): 4.37 µM
- Activity (A498 [6]): 21.5%
- GI50 (NCI/ADR-RES): > 100 µM
- CC50 (NCI/ADR-RES; [7]): > 100 µM
- TGI (NCI/ADR-RES; read-out: pTGI): > 100 µM
- GI50 (SNB-19): > 100 µM
- CC50 (SNB-19; [7]): > 100 µM
- TGI (SNB-19; read-out: pTGI): > 100 µM
- GI50 (SW-620): > 100 µM
- CC50 (SW-620; [7]): > 100 µM
- TGI (SW-620; read-out: pTGI): > 100 µM
- GI50 (NCI-H23): > 100 µM
- CC50 (NCI-H23; [7]): > 100 µM
- TGI (NCI-H23; read-out: pTGI): > 100 µM
- GI50 (MDA-MB-435): > 100 µM
- CC50 (MDA-MB-435; [7]): > 100 µM
- TGI (MDA-MB-435; read-out: pTGI): > 100 µM
